# Source: PubChem BioAssay AID1242 (PCMD, 2008)
# The campaign covered roughly 120,000 compounds. About 20 (0.02%) were called active.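 How the source made its calls: active means inhibition above 30.3% in the primary screen of four-compound pools, then above 30% when the compound was retested; inconclusive means passed the primary limit but could not be retested; inactive means the rest.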 Shown is part of a subset that was picked to be rich in actives.
# Test: Candida albicans biofilm persister killing – 4-compound mixtures, primary screen (AID 1242);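 further: compounds exposed to preformed 24 h biofilms for 48 h; 0% = untreated biofilm control and 100% = clotrimazole plus chlorhexidine kill blank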
# Conditions: C. albicans biofilm persisters + clotrimazole, fluorescence viability, primary screen in compound mixtures, stronger effect = higher value
# In short: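 Test system: C. albicans biofilms. Buffer or medium: RPMI/MOPS medium, pH 7.0. Timing: 48 h compound exposure at 37 °C. Technique: Alamar Blue fluorescence. Evaluation: percent inhibition of biofilm viability.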
# [1] = measured here: individual compound retest, at 61 µM
smiles,measurement,setting,value
CC(=O)Nc1ccc(S(=O)(=O)NC2(C(F)(F)F)C(=O)NC(C)=C2C#N)cc1 (stereo not given),inhibition,at 7.6 µM unless noted,25.1% (inactive)
O=C(Nc1nnc(C2CC2)s1)C1=NN(C2CCS(=O)(=O)C2)C(=O)CC1 (stereo not given),inhibition,at 7.6 µM unless noted,7.46% (inactive)
COc1cccc(/C=C/C(=O)Nc2ccc3c(c2)OCCO3)c1,inhibition,at 7.6 µM unless noted,21.2% (inactive)
O=C(CC1CCCCC1)NCc1ccc(F)cc1,inhibition,at 7.6 µM unless noted,14.7% (inactive)
Cc1ccc(CN2CCN(Cc3ccc(OCCO)cc3)CC2CCO)o1 (stereo not given),inhibition,at 7.6 µM unless noted,19.8% (inactive)
COC(=O)c1cc(C(=O)OCC(=O)Nc2cc(C)on2)cc([N+](=O)[O-])c1,inhibition,at 7.6 µM unless noted,19.1% (inactive)
Cc1nc(=O)c(-c2ccccc2)c(C)n1-c1ccc(Br)cc1,inhibition,at 7.6 µM unless noted,15.2% (inactive)
O=C(CCc1ccccc1)NCCc1cccs1,inhibition,at 7.6 µM unless noted,19.8% (inactive)
Cc1ccc(C(=O)NNc2ncnc3ccccc23)cc1,inhibition,at 7.6 µM unless noted,25.7% (inactive)
CCOC(=O)C1CCN(c2ncnc3c2c(-c2ccccc2)cn3-c2ccc(C)cc2)CC1,inhibition,at 7.6 µM unless noted,10.1% (inactive)
O=C1CC(Cc2ccc(Cl)cc2)C(=O)N1c1cc(Cl)ccn1 (stereo not given),inhibition,at 7.6 µM unless noted,15.9% (inactive)
CCc1ccccc1NC(=O)CSc1nnc(CCNC(=O)OC(C)(C)C)o1,inhibition,at 7.6 µM unless noted,24.5% (inactive)
O=C(O)c1cccc(NC(=O)c2cc(-c3cccc(Cl)c3)nc3ccccc23)c1,inhibition,at 7.6 µM unless noted,16.3% (inactive)
Cn1cnnc1SCC(=O)Nc1ccc(N2CCOCC2)cc1,inhibition,at 7.6 µM unless noted,1.33% (inactive)
COc1c(C)cc(C(=O)C2CCCN(S(=O)(=O)c3c(C)noc3C)C2)cc1C (stereo not given),inhibition,at 7.6 µM unless noted,2.3% (inactive)
COc1cc(N2C(=O)c3ccccc3C2=O)c(Cl)cc1C(=O)OCC(=O)N1CCOCC1,inhibition,at 7.6 µM unless noted,3.87% (inactive)
COc1ccc(CCNC(=O)C(=O)Nc2ccc3nc4n(c(=O)c3c2)CCCCC4)cc1OC,inhibition,at 7.6 µM unless noted,5.01% (inactive)
O=C(O)c1ccc(/C=N/NC(=S)NCc2ccccc2)cc1,inhibition,at 7.6 µM unless noted,10.6% (inactive)
COc1ccc(-c2[nH]ncc2CN(Cc2nccn2C)C(C)C)cc1F,inhibition,at 7.6 µM unless noted,6.59% (inactive)
Cc1ccc(NC(=O)c2ccccn2)cc1S(=O)(=O)N1CCOCC1,inhibition,at 7.6 µM unless noted,7.29% (inactive)
Cc1ccc(NC(=S)N(CCN(C)C)Cc2cccs2)cc1C,inhibition,at 7.6 µM unless noted,17.2% (inactive)
O=[N+]([O-])c1cccc2ncccc12,inhibition,at 7.6 µM unless noted,12.4% (inactive)
COc1cccc(N2C(=O)CC(N3CCc4ccccc4C3)C2=O)c1 (stereo not given),inhibition,at 7.6 µM unless noted,17.8% (inactive)
CCOc1cc(NC(=S)NCc2ccco2)c(OCC)cc1NC(=O)c1ccco1,inhibition,at 7.6 µM unless noted,2.67% (inactive)
N/C(=N\OC(=O)c1ccc2c(c1)OCO2)c1ccc(Br)cc1,inhibition,at 7.6 µM unless noted,8.49% (inactive)
CC(=O)Cn1ncc(N2CCOCC2)c(Br)c1=O,inhibition,at 7.6 µM unless noted,-3.05% (inactive)
Cn1nnnc1SCC(=O)NNC(=O)c1ccc(Br)cc1,inhibition,at 7.6 µM unless noted,11.2% (inactive)
CCCCN(C(=O)COc1ccc(NC(C)=O)cc1)C1CCS(=O)(=O)C1 (stereo not given),inhibition,at 7.6 µM unless noted,12.9% (inactive)
O=C(c1cn2ccccc2n1)N1CCc2c([nH]c3ccccc23)C1c1ccccn1 (stereo not given),inhibition,at 7.6 µM unless noted,0.31% (inactive)
O=c1[nH]c(N2CCN(Cc3ccc4c(c3)OCO4)CC2)nc2c1CCCC2,inhibition,at 7.6 µM unless noted,6.65% (inactive)
CCOC(=O)c1c(-c2cccc(N)c2)cn2ccccc12,inhibition,at 7.6 µM unless noted,6.08% (inactive)
O=C(Nc1ccc2c(c1)C(=O)OC2)Nc1cccc2ccccc12,inhibition,at 7.6 µM unless noted,-1.47% (inactive)
CC(Oc1ccc(Br)cc1Br)C(=O)NC1CCCC1 (stereo not given),inhibition,at 7.6 µM unless noted,19.2% (inactive)
COc1ccc(CC(=O)NCC(=O)N/N=C/c2cc(Br)ccc2OC)cc1,inhibition,at 7.6 µM unless noted,19.3% (inactive)
CCOC(=O)/C(C#N)=C/c1ccc(N2CCCCC2)cc1,inhibition,at 7.6 µM unless noted,16.2% (inactive)
CCc1ccc(Nc2nnc(SCC(=O)c3ccc4c(c3)NC(=O)CO4)s2)cc1,inhibition,at 7.6 µM unless noted,10.2% (inactive)
COc1ccc(C(=O)OCC(=O)NCC2CCCO2)cc1[N+](=O)[O-] (stereo not given),inhibition,at 7.6 µM unless noted,12.1% (inactive)
CN(c1ccccc1)S(=O)(=O)c1cc(C(=O)OCC(=O)N2CCN(C(=O)c3ccco3)CC2)ccc1Cl,inhibition,at 7.6 µM unless noted,13.3% (inactive)
COc1cc2c(cc1OC)CC1(CCCCC1)N=C2,inhibition,at 7.6 µM unless noted,4.41% (inactive)
Cc1ccc(C2CC(c3cccc(NS(C)(=O)=O)c3)=NN2S(C)(=O)=O)cc1 (stereo not given),inhibition,at 7.6 µM unless noted,16% (inactive)
COCCC(=O)Nc1ccc2c(c1)CN(C(=O)CCOC)CC2,inhibition,at 7.6 µM unless noted,18% (inactive)
CC(C)(C)c1cc(NC(=O)NN2CCOCC2)nn1-c1c(Cl)cc(Cl)cc1Cl,inhibition,at 7.6 µM unless noted,5.67% (inactive)
C=CCOCCN(C)C1=NS(=O)(=O)c2ccccc21,inhibition,at 7.6 µM unless noted,3.65% (inactive)
CN(C)S(=O)(=O)c1cccc(NC(=O)COC(=O)c2cc(=O)[nH]c(=O)[nH]2)c1,inhibition,at 7.6 µM unless noted,26.1% (inactive)
CCOCCCN(C(=O)Cn1nnc(-c2ccc(OC)c(OC)c2)n1)C(CC)C(=O)NC1CCCC1 (stereo not given),inhibition,at 7.6 µM unless noted,18.7% (inactive)
Cc1cccc(N2CCN(c3ccc(C(N)=O)cc3[N+](=O)[O-])CC2)c1C,inhibition,at 7.6 µM unless noted,16.6% (inactive)
CCOC(=O)C1CCN(CCC(=O)Nc2cccc(C)c2)CC1,inhibition,at 7.6 µM unless noted,9.47% (inactive)
OCCC1CN(Cc2cccc(OC3CCCC3)c2)CCN1Cc1ccsc1 (stereo not given),inhibition,at 7.6 µM unless noted,13.6% (inactive)
CN(C)N(C)C(=O)C(O)(c1ccccc1)c1ccccc1,inhibition,at 7.6 µM unless noted,8.15% (inactive)
CCOc1ccc(NS(=O)(=O)c2ccc(C)c(C(N)=O)c2)cc1,inhibition,at 7.6 µM unless noted,13.4% (inactive)
CCC(C)(C)NC(=O)/C=C/c1cc(OC)c(OC)c(S(=O)(=O)N2CCc3ccccc32)c1,inhibition,at 7.6 µM unless noted,12.1% (inactive)
Cc1ccc(S(=O)(=O)/N=C(/Nc2ccc3[nH]c(=O)[nH]c3c2)c2ccccc2)cc1,inhibition,at 7.6 µM unless noted,25.2% (inactive)
CCCCN(CC)CCNC(=O)CCNC(=O)Cn1ccc2ccccc2c1=O,inhibition,at 7.6 µM unless noted,8.03% (inactive)
CN(CC(O)COc1ccc(S(=O)(=O)N2CCOCC2)cc1Cl)C1CCCCC1 (stereo not given),inhibition,at 7.6 µM unless noted,28.8% (inactive)
Nc1nc(NCC2CCCO2)nc(Nc2ccccc2F)c1[N+](=O)[O-] (stereo not given),inhibition,at 7.6 µM unless noted,13.6% (inactive)
Cn1nc(C(C)(C)C)c([N+](=O)[O-])c1C(N)=O,inhibition,at 7.6 µM,56.6% (inactive)
same,inhibition,[1],-53.4%
O=C1N(c2ccccc2)C(=Nc2ccccc2)SC12CC2,inhibition,at 7.6 µM unless noted,16.8% (inactive)
CCN(CC)CCN(C(=O)c1ccc(N2C(=O)CCC2=O)cc1)c1nc2cc3c(cc2s1)OCO3,inhibition,at 7.6 µM unless noted,4.15% (inactive)
CCC(=O)NC(=S)Nc1ccc(NC(=O)c2ccco2)c(Cl)c1,inhibition,at 7.6 µM unless noted,2.96% (inactive)
O=C(c1cccc([N+](=O)[O-])c1)N1CCN(C(=O)c2ccco2)CC1,inhibition,at 7.6 µM unless noted,0.32% (inactive)
COC(=O)c1cccc(NS(C)(=O)=O)c1,inhibition,at 7.6 µM unless noted,13.2% (inactive)
Cn1ccc(NC(=O)Nc2ccc(Cl)cc2)n1,inhibition,at 7.6 µM unless noted,16.2% (inactive)
Cc1ccc(O)c(NC(=S)NC(=O)COc2ccc(Br)cc2)c1,inhibition,at 7.6 µM unless noted,9.22% (inactive)
CCN(CC)C(=O)C(=O)Nc1cccc(Br)c1,inhibition,at 7.6 µM unless noted,10% (inactive)
COc1ccccc1CNC(=O)CNC(=O)c1cn(-c2ccccc2OC)c(=O)c2ccccc12,inhibition,at 7.6 µM unless noted,24.6% (inactive)
OCCC1CN(Cc2ccc(Oc3ncccn3)cc2)CCN1CCc1ccccc1 (stereo not given),inhibition,at 7.6 µM unless noted,23.9% (inactive)
CC(NCc1nc2ccccc2n1C)C12CC3CC(CC(C3)C1)C2 (stereo not given),inhibition,at 7.6 µM,63.4% (inactive)
same,inhibition,[1],0.64%
O=C(NC(=S)Nc1ccc(S(=O)(=O)Nc2ncccn2)cc1)c1cccc(Br)c1,inhibition,at 7.6 µM unless noted,20.2% (inactive)
Nc1c(N(CCO)C(=O)C2CCCCC2)c(=O)[nH]c(=O)n1Cc1ccccc1,inhibition,at 7.6 µM unless noted,4.09% (inactive)
Cc1cc(C)c(C)c(S(=O)(=O)N[C@@H](C)C(=O)OC(C)C(=O)NC(N)=O)c1C (stereo not given in full),inhibition,at 7.6 µM unless noted,14.7% (inactive)
Cc1ccc(S(=O)(=O)/N=C(\N)c2ccc(F)cc2)cc1,inhibition,at 7.6 µM unless noted,3.79% (inactive)
O=C(OCc1ccc([N+](=O)[O-])cc1)c1ccccn1,inhibition,at 7.6 µM unless noted,15% (inactive)
Cc1cc(C)n(-c2ccc(C(=O)O)cc2[N+](=O)[O-])n1,inhibition,at 7.6 µM unless noted,2.45% (inactive)
COc1cc(N/C=C2\CC(=O)NC(C)=C2C#N)cc(OC)c1OC,inhibition,at 7.6 µM unless noted,14.1% (inactive)
O=C(Nc1ccc(F)cc1)N1CCCC(c2nc3c(nnn3Cc3ccccc3Cl)c(=O)[nH]2)C1 (stereo not given),inhibition,at 7.6 µM unless noted,11.9% (inactive)
NC(=O)Cc1nc2scc(-c3ccc(Cl)cc3)c2c(=O)[nH]1,inhibition,at 7.6 µM unless noted,4.85% (inactive)
CC(=O)Nc1ccc(OCC(=O)NCc2ccc(C)cc2)cc1,inhibition,at 7.6 µM unless noted,10.5% (inactive)
COc1ccc(C2NC(=S)NC3=C2CCc2ccccc23)cc1OC (stereo not given),inhibition,at 7.6 µM unless noted,18.9% (inactive)
COc1ccc(Cl)cc1CSc1ncn[nH]1,inhibition,at 7.6 µM unless noted,13.5% (inactive)
COc1cccc(-n2c(=S)sc3c(=O)n(-c4ccccc4OC)c(SCC4OCCO4)nc32)c1,inhibition,at 7.6 µM unless noted,28.1% (inactive)
OC1CCCN(c2ncnc3c2nnn3Cc2c(F)cccc2Cl)C1 (stereo not given),inhibition,at 7.6 µM unless noted,19.6% (inactive)
Cc1cnc(C(=O)OCC(=O)N2CCc3ccccc32)cn1,inhibition,at 7.6 µM unless noted,-4.77% (inactive)
COCCn1c(C)cc(C(=O)CSc2nc3ccccc3c(=O)n2C(C)COC)c1C (stereo not given),inhibition,at 7.6 µM unless noted,8.22% (inactive)
Cc1nc(CNS(=O)(=O)c2cc([N+](=O)[O-])ccc2C)cs1,inhibition,at 7.6 µM unless noted,22.4% (inactive)
CCCCCCCC(=O)OC(CN1CCCCCC1)CN1CCCC1=O (stereo not given),inhibition,at 7.6 µM unless noted,0.73% (inactive)
COc1ccccc1N1CCN(C(=O)CSc2ncnc3c2cnn3-c2ccc(C)c(C)c2)CC1,inhibition,at 7.6 µM unless noted,19.7% (inactive)
CCOc1cc(C2C(C(=O)OC(C)C)=C(C)NC3=C2C(=O)CCC3)cc([N+](=O)[O-])c1O (stereo not given),inhibition,at 7.6 µM unless noted,16.6% (inactive)
COc1ccc(C)cc1NC(=O)NCc1ccccn1,inhibition,at 7.6 µM unless noted,16.2% (inactive)
CC(/C=C/c1ccco1)=N/NC(=O)C1COc2ccccc2O1 (stereo not given),inhibition,at 7.6 µM unless noted,16.1% (inactive)
COc1ccc(-n2c(C)nn(CC3CC3)c2=O)cc1,inhibition,at 7.6 µM unless noted,-10.4% (inactive)
Cc1ccnc2nc(C(=O)OCC(=O)N(CC(C)C)CC(C)C)nn12,inhibition,at 7.6 µM unless noted,6.65% (inactive)
CNC(=S)N1CCC(NC(=O)C(Cc2ccc(F)cc2)NC(C)=O)CC1 (stereo not given),inhibition,at 7.6 µM unless noted,5.74% (inactive)
COc1ccc(CC(=O)NCc2nnc(SCC(=O)Nc3nccs3)n2C)cc1,inhibition,at 7.6 µM unless noted,7.45% (inactive)
